From ChEMBL document CHEMBL4732053, “Design, synthesis and structure-activity relationship study of novel urea compounds as FGFR1 inhibitors to treat metastatic triple-negative breast cancer” (Eur J Med Chem, 2021)

Tests used:
MDA-MB-231 = experiment: Cytotoxicity against human MDA-MB-231 cells assessed as reduction in cell viability incubated for 48 hrs by MTT assay; type: functional, cell-based; conditions: MDA-MB-231, 48 h
Outline: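 MTT assay in MDA-MB-231 cells grown in DMEM with 10% heat-inactivated FBS at 37 °C and 5% CO2. Cells were seeded at 8000 per well, left 24 h, then exposed for 48 h to 0–25 μM in DMEM with 2% FBS (final DMSO 0.1%). MTT (0.5 mg/mL) was added for 2 h, formazan was dissolved in DMSO and read at 570 nm. Runs were in triplicate and IC50 was derived from the curves.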

D(1A) dopamine receptor = D(1A) dopamine receptor (Homo sapiens, UniProt P21728); experiment: Binding affinity to dopamine D1 receptor (unknown origin) at 10 uM
Sequence of D(1A) dopamine receptor (P21728 whole entry): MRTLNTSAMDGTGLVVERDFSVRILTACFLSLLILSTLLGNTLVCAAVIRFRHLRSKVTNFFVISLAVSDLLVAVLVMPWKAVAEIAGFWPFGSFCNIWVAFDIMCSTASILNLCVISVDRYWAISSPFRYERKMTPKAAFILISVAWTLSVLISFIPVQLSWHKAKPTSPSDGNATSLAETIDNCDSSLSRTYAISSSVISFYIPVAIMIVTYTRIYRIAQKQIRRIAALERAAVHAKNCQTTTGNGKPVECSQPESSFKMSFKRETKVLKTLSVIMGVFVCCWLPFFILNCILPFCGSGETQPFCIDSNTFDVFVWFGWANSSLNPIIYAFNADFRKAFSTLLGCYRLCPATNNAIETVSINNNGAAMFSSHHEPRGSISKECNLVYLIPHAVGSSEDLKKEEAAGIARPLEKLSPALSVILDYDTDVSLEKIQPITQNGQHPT
Outline: (§1)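 Primary radioligand-binding screen by the NIMH Psychoactive Drug Screening Program. Each compound was tested at a final concentration of 10 μM in triplicate or quadruplicate, and % inhibition was recorded. Data are mean ± SEM of four independent experiments. Compounds reaching at least 50% antagonist activity went on to secondary dose-response assays.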

D(2) dopamine receptor = D(2) dopamine receptor (Homo sapiens, UniProt P14416); experiment: Binding affinity to dopamine D2 receptor (unknown origin) at 10 uM; outline: as §1
Sequence of D(2) dopamine receptor (P14416 whole entry): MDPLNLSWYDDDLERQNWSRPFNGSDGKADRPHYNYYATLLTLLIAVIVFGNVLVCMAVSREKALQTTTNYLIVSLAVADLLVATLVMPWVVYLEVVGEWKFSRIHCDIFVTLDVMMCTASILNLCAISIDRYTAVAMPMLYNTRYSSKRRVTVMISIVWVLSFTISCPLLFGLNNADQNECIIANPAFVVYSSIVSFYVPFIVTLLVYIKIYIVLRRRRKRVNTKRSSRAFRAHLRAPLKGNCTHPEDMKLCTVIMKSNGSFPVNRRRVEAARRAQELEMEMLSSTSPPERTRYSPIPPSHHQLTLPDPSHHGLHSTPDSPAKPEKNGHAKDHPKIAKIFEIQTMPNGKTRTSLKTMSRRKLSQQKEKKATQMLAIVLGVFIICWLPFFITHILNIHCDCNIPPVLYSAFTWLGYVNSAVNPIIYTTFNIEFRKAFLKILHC

D(3) dopamine receptor = D(3) dopamine receptor (Homo sapiens, UniProt P35462); experiment: Binding affinity to dopamine D3 receptor (unknown origin) at 10 uM; type: ADME; outline: as §1
Sequence of D(3) dopamine receptor (P35462 whole entry): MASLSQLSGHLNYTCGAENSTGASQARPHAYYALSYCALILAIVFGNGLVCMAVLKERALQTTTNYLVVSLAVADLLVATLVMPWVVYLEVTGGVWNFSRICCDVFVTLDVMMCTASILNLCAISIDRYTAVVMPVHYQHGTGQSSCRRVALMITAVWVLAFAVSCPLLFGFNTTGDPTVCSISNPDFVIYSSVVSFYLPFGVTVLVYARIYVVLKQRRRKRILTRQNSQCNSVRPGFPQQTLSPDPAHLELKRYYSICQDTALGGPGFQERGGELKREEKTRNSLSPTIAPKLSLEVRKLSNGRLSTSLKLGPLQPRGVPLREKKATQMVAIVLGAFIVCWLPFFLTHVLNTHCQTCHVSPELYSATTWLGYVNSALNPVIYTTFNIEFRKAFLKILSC

D(4) dopamine receptor = molecular target: T1, D(4) dopamine receptor (Homo sapiens, UniProt P21917); experiment: Binding affinity to dopamine D4 receptor (unknown origin) at 10 uM; outline: as §1
T1 sequence (P21917 whole entry): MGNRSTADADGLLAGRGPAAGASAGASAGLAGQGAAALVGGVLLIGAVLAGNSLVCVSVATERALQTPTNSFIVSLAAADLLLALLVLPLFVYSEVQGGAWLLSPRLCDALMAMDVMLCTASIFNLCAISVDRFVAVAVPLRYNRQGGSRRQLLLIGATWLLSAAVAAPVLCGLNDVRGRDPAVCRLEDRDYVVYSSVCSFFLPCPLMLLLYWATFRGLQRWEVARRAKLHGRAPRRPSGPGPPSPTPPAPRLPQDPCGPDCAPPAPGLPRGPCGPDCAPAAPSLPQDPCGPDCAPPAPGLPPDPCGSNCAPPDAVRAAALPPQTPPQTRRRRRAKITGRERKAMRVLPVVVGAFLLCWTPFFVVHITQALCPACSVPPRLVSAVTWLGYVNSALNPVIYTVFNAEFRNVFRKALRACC

D(1B) dopamine receptor = D(1B) dopamine receptor (Homo sapiens, UniProt P21918); experiment: Binding affinity to dopamine D5 receptor (unknown origin) at 10 uM; outline: as §1
Sequence of D(1B) dopamine receptor (P21918 whole entry): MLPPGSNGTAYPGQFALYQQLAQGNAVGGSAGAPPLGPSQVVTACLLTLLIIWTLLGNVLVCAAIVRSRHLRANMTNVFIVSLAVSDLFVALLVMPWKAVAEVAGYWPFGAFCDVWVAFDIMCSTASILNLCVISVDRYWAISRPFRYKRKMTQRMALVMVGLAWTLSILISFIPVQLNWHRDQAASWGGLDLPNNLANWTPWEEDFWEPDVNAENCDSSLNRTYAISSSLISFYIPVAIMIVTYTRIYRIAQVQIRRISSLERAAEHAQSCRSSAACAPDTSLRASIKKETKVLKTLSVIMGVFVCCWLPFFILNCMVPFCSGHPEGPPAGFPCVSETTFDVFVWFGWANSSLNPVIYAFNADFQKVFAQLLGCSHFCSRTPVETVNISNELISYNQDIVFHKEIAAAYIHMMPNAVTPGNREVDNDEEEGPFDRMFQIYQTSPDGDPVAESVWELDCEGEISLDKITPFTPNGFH

[1] = molecular target: Sodium-dependent dopamine transporter (Homo sapiens, UniProt Q01959); experiment: Inhibition of DAT (unknown origin)
Sequence of Sodium-dependent dopamine transporter (Q01959 whole entry): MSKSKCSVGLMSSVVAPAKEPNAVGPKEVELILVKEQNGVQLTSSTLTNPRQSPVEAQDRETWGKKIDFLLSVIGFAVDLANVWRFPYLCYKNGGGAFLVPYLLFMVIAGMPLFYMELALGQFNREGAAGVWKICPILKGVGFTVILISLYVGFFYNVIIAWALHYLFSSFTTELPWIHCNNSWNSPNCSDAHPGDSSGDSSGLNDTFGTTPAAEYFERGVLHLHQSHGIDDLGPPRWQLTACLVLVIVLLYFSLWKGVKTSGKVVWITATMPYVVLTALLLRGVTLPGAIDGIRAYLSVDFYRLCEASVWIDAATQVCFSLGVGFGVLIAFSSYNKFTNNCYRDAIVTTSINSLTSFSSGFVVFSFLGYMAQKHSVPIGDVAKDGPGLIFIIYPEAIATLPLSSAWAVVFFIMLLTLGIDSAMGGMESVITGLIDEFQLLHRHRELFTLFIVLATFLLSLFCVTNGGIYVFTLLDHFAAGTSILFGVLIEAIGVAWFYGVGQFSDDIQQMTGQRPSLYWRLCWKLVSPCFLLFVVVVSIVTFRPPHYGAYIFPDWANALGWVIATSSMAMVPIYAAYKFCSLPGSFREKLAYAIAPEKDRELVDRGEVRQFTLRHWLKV

Histamine H1 receptor = Histamine H1 receptor (Homo sapiens, UniProt P35367); experiment: Inhibition of H1R (unknown origin)
Sequence of Histamine H1 receptor (P35367 whole entry): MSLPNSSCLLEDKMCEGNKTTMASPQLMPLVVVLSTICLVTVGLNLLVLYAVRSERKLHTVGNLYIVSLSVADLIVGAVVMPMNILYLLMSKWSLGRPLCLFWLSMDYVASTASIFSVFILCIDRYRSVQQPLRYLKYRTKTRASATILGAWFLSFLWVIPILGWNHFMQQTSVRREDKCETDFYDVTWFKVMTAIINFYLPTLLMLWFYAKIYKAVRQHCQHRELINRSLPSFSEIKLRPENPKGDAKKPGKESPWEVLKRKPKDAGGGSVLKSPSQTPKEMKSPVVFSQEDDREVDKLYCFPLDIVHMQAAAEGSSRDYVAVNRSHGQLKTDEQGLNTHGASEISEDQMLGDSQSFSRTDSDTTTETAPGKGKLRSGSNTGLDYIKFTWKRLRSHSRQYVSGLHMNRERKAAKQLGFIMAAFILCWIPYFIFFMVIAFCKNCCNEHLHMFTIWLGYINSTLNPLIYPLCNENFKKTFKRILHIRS

[2] = molecular target: DAT (sodium-dependent dopamine transporter) (Homo sapiens, UniProt Q01959); experiment: Inhibition of DAT (unknown origin) at 10 uM relative to control; outline: as §1
Sequence of DAT (sodium-dependent dopamine transporter) (Q01959 whole entry): as the sequence (Q01959 whole entry) above

[3] = Drug uptake in C57 mouse brain at 10 mg/kg, ip measured after 1 hrs by LC-MS/MS analysis; type: ADME, organism-based; conditions: in vivo
Outline: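 Eight-week-old male and female C57 mice (~20 g) received a single 10 mg/kg i.p. dose in ethanol 2.5%, DMSO 2.5%, Tween 80 5%, PEG 400 25% and PBS 65%. Brains were taken after cardiac perfusion at 0–48 h. Tissue was homogenized in PBS (1:3 w/v), extracted with acetonitrile containing internal standard, and quantified by LC-MS/MS against matrix-matched calibration curves. n = 2–4.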

Activity (D(1A) dopamine receptor): Not Active
Activity (D(2) dopamine receptor): Not Active
Activity (D(3) dopamine receptor): Not Active
Activity (D(4) dopamine receptor): Not Active
Activity (D(1B) dopamine receptor): Not Active
Ki [1]: 0.015 µM
inhibition (INH) (Histamine H1 receptor): Active
inhibition at 10 µM [2]: 82%
Drug uptake [3]: Active
Compound: O=C(NCCCCC(c1ccc(F)cc1)c1ccc(F)cc1)Nc1ccc(Cl)cc1
IC50 (MDA-MB-231): 7.68 µM
